Results gathered from unrelated publications.
Each line is one published result; the experiments were not run side by side.
Target: Mitogen-activated protein kinase kinase kinase kinase 1 (MAP4K1, Homo sapiens, UniProt Q92918)

| SMILES | assay | conditions | endpoint | value |
| --- | --- | --- | --- | --- |
| CN1CCN(C(=O)c2ccc(NC(=O)Nc3ccc(N(C)c4ccnc(Nc5ccc(CS(C)(=O)=O)cc5)n4)cc3)cc2)CC1 | binding, competition with immobilised ligand | 1 µM | remaining binding | 2.6% |
| CCCCC(=O)Nc1ccc(-c2ccc3ncn(CCC)c(=O)c3c2)cn1 | binding, competition with immobilised ligand | 0.5 µM | remaining binding | 100% |
| CC(C)S(=O)(=O)c1ccc2nccc(Nc3ccc4sc(C5CCCC5)nc4c3)c2c1 | enzyme activity, inhibitor | 1 µM | activity vs control | 102% |
| C=CC(=O)N1CCC[C@@H](n2nc(-c3ccc(Oc4ccccc4)cc3)c3c(N)ncnc32)C1 | enzyme activity, inhibitor | 1 µM | inhibition | 10% |
| C#Cc1cc(-c2cc(Nc3nc(N[C@@H](C)c4ccc(F)cn4)ncc3Cl)n[nH]2)ccc1C=O | enzyme activity, inhibitor | 0.2 µM | inhibition | 47.8% |
| CO[C@@H]1[C@H](N(C)C(=O)c2ccccc2)C[C@H]2O[C@]1(C)n1c3ccccc3c3c4c(c5c6ccccc6n2c5c31)C(=O)NC4 | enzyme activity, inhibitor | 1 µM | inhibition | 80% |
| C[C@H]1CC[C@H](n2c3cnccc3c3cnc(Nc4ccc5c(n4)CCN(C(=O)CO)C5)nc32)CC1 | binding, competition with immobilised ligand | 1 µM | remaining binding | 66% |
| COc1ccc2oc(-c3ccc4nc(N)oc4c3)c/c(=N\c3ccccc3NC(=O)CCN)c2c1 | binding | 1 µM | remaining binding | 109% |
